Source: ChEMBL document CHEMBL3588757, “Structure-based design, synthesis and biological testing of piperazine-linked bis-epipodophyllotoxin etoposide analogs” (Bioorg Med Chem, 2015)
The source made the active and inactive calls. The rule behind the calls is not given here.

How the values were obtained:
[1] = test system: SN12C; experiment: Cytotoxicity against human SN12C cells assessed as cell growth at 0.5 uM by SRB assay; format: functional; conditions: read-out: Activity
[2] = test system: COLO 205; experiment: Cytotoxicity against human COLO205 cells assessed as cell growth at 50 uM by SRB assay; format: functional; conditions: read-out: Activity
[3] = test system: MCF7; experiment: Cytotoxicity against human MCF7 cells by SRB assay; format: functional
Outline: (§1)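 NCI-60 panel screen; 5-dose testing giving GI50 per cell line, plus a single 10 µM one-dose test. Method details not given beyond the NCI screen.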

[4] = test system: MDA-MB-231; experiment: Cytotoxicity against human MDA-MB-231/ATCC cells by SRB assay; format: functional; outline: as §1
[5] = test system: SK-OV-3; experiment: Cytotoxicity against human SKOV3 cells by SRB assay; format: functional; outline: as §1
[6] = test system: A549; experiment: Cytotoxicity against human A549/ATCC cells assessed as cell growth at 0.005 uM by SRB assay; format: functional; conditions: read-out: Activity
[7] = Cytotoxicity against human NCI-ADR-RES cells assessed as cell growth at 0.5 uM by SRB assay; format: functional; conditions: read-out: Activity
[8] = test system: SF-295; experiment: Cytotoxicity against human SF295 cells assessed as cell growth at 0.005 uM by SRB assay; format: functional; conditions: read-out: Activity
[9] = test system: TK-10; experiment: Cytotoxicity against human TK10 cells assessed as cell growth at 5 uM by SRB assay; format: functional; conditions: read-out: Activity
[10] = test system: NCI-H226; experiment: Cytotoxicity against human NCI-H226 cells assessed as cell growth at 0.05 uM by SRB assay; format: functional; conditions: read-out: Activity
[11] = test system: K562; experiment: Induction of DNA double strand breaks in human K562 cells assessed as increase in gamma-H2AX level at 25 uM after 4 hrs by chemiluminescence analysis; format: functional, cell-based
Outline: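 K562 cells (3.4 × 10^5/mL) exposed 4 h at 37 °C to 25 µM drug or DMSO. Lysed in Tris pH 6.7/SDS buffer; 50 µg protein on 14% SDS-PAGE, PVDF blot. Rabbit anti-γH2AX (1:1000, overnight), GAPDH loading control, HRP secondary. Chemiluminescence imaged by CCD.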

[12] = test system: HOP-62; experiment: Cytotoxicity against human HOP62 cells assessed as cell growth at 5 uM by SRB assay; format: functional; conditions: read-out: Activity
Outline: (§2)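 Measured in the NCI-60 human tumour cell line panel using five-dose testing. Growth was recorded at each dose for each cell line, and a GI50 was derived for each line.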

[13] = test system: OVCAR-5; experiment: Cytotoxicity against human OVCAR5 cells assessed as cell growth at 0.005 uM by SRB assay; format: functional; conditions: read-out: Activity
[14] = test system: NCI-H522; experiment: Cytotoxicity against human NCI-H522 cells assessed as cell growth at 50 uM by SRB assay; format: functional; conditions: read-out: Activity
[15] = test system: CAKI-1; experiment: Cytotoxicity against human Caki1 cells by SRB assay; format: functional
[16] = test system: HL-60(TB); experiment: Cytotoxicity against human HL-60(TB) cells assessed as cell growth at 5 uM by SRB assay; format: functional; conditions: read-out: Activity; outline: as §2
[17] = Cytotoxicity against human Hs578T cells assessed as cell growth at 0.05 uM by SRB assay; format: functional; conditions: Hs-578T, read-out: Activity; outline: as §2
[18] = test system: DU-145; experiment: Cytotoxicity against human DU145 cells by SRB assay; format: functional; outline: as §2
[19] = test system: NCI-H522; experiment: Cytotoxicity against human NCI-H522 cells assessed as cell growth at 5 uM by SRB assay; format: functional; conditions: read-out: Activity
[20] = test system: UO-31; experiment: Cytotoxicity against human UO31 cells assessed as cell growth at 0.5 uM by SRB assay; format: functional; conditions: read-out: Activity
[21] = test system: 786-0; experiment: Cytotoxicity against human 786-0 cells assessed as cell growth at 0.05 uM by SRB assay; format: functional; conditions: read-out: Activity
[22] = test system: SF-268; experiment: Cytotoxicity against human SF268 cells assessed as cell growth at 50 uM by SRB assay; format: functional; conditions: read-out: Activity
[23] = test system: MDA-MB-468; experiment: Cytotoxicity against human MDA-MB-468 cells assessed as cell growth at 50 uM by SRB assay; format: functional; conditions: read-out: Activity
[24] = test system: CCRF-CEM; experiment: Cytotoxicity against human CCRF-CEM cells assessed as cell growth at 5 uM by SRB assay; format: functional; conditions: read-out: Activity
[25] = test system: SNB-75; experiment: Cytotoxicity against human SNB75 cells assessed as cell growth at 0.005 uM by SRB assay; format: functional; conditions: read-out: Activity
[26] = test system: OVCAR-8; experiment: Cytotoxicity against human OVCAR8 cells assessed as cell growth at 0.05 uM by SRB assay; format: functional; conditions: read-out: Activity
[27] = test system: A549; experiment: Cytotoxicity against human A549/ATCC cells by SRB assay; format: functional
[28] = test system: HCT-15; experiment: Cytotoxicity against human HCT15 cells by SRB assay; format: functional; outline: as §2
[29] = test system: OVCAR-4; experiment: Cytotoxicity against human OVCAR4 cells by SRB assay; format: functional; outline: as §1
[30] = test system: SK-OV-3; experiment: Cytotoxicity against human SKOV3 cells assessed as cell growth at 5 uM by SRB assay; format: functional; conditions: read-out: Activity
[31] = test system: U-251; experiment: Cytotoxicity against human U251 cells assessed as cell growth at 5 uM by SRB assay; format: functional; conditions: read-out: Activity
[32] = test system: UACC-257; experiment: Cytotoxicity against human UACC257 cells assessed as cell growth at 50 uM by SRB assay; format: functional; conditions: read-out: Activity
[33] = test system: RPMI-8226; experiment: Cytotoxicity against human RPMI8226 cells assessed as cell growth at 0.05 uM by SRB assay; format: functional; conditions: read-out: Activity
[34] = test system: MOLT-4; experiment: Cytotoxicity against human MOLT4 cells assessed as cell growth at 0.5 uM by SRB assay; format: functional; conditions: read-out: Activity
[35] = test system: HOP-62; experiment: Cytotoxicity against human HOP62 cells by SRB assay; format: functional; outline: as §2
[36] = test system: OVCAR-5; experiment: Cytotoxicity against human OVCAR5 cells assessed as cell growth at 5 uM by SRB assay; format: functional; conditions: read-out: Activity
[37] = test system: KM12; experiment: Cytotoxicity against human KM12 cells assessed as cell growth at 50 uM by SRB assay; format: functional; conditions: read-out: Activity
[38] = read-out: LC50 (the source's name)
[39] = read-out: pLC50 (the source's name) (converted)

In the case of `COc1cc([C@@H]2c3cc4c(cc3[C@@H](NC(=O)CN3CCN(CCCCCCN5CCN(CC(=O)N[C@@H]6c7cc8c(cc7[C@@H](c7cc(OC)c(O)c(OC)c7)[C@H]7C(=O)OC[C@@H]76)OCO8)CC5)CC3)[C@H]3COC(=O)[C@H]23)OCO4)cc(OC)c1O`, the growth at 0.5 µM [1] is reported as 78%, the growth at 50 µM [2] is reported as -3% and the GI50 ([3]; read-out: GI50) is reported as 0.195 µM. It also gave a CC50 [3, 38] of over 50 µM, a TGI ([3]; read-out: TGI) of over 50 µM and a GI50 ([3]; read-out: pGI50 (converted)) of 0.195 µM. For the same compound, the CC50 [3, 39] was over 50.1 µM, the TGI ([3]; read-out: pTGI (converted)) was over 50.1 µM and the GI50 ([4]; read-out: GI50) was 13.6 µM. The CC50 [4, 38] was over 50 µM, the TGI ([4]; read-out: TGI) was over 50 µM and the GI50 ([4]; read-out: pGI50 (converted)) was 13.5 µM. It also gave a CC50 [4, 39] of over 50.1 µM, a TGI ([4]; read-out: pTGI (converted)) of over 50.1 µM and a GI50 ([5]; read-out: GI50) of 3.87 µM. It also gave a CC50 [5, 38] of over 50 µM, a TGI ([5]; read-out: TGI) of over 50 µM and a GI50 ([5]; read-out: pGI50 (converted)) of 3.89 µM. For the same compound, the CC50 [5, 39] was over 50.1 µM, the TGI ([5]; read-out: pTGI (converted)) was over 50.1 µM and the growth at 0.005 µM [6] was 99%. The growth at 0.5 µM [7] was 106%, the growth at 0.005 µM [8] was 90% and the growth at 5 µM [9] was 85%. For the same compound, the growth at 0.05 µM [10] was 87%, the Activity [11] was “Active” and the growth at 5 µM [12] was 42%. The growth at 0.005 µM [13] was 93%, the growth at 50 µM [14] was -16% and the GI50 ([15]; read-out: GI50) was over 50 µM. The CC50 [15, 38] was over 50 µM, the TGI ([15]; read-out: TGI) was over 50 µM and the GI50 ([15]; read-out: pGI50 (converted)) was over 50.1 µM. The CC50 [15, 39] was over 50.1 µM, the TGI ([15]; read-out: pTGI (converted)) was over 50.1 µM and the growth at 5 µM [16] was 6%. The growth at 0.05 µM [17] was 90%, the GI50 ([18]; read-out: GI50) was 1.66 µM and the CC50 [18, 38] was over 50 µM. The TGI ([18]; read-out: TGI) was over 50 µM, the GI50 ([18]; read-out: pGI50 (converted)) was 1.66 µM and the CC50 [18, 39] was over 50.1 µM. The TGI ([18]; read-out: pTGI (converted)) was over 50.1 µM, the growth at 5 µM [19] was 51% and the growth at 0.5 µM [20] was 92%. It also gave a growth at 0.05 µM [21] of 96%, a growth at 50 µM [22] of 10% and a growth at 50 µM [23] of -33%. The growth at 5 µM [24] was 7%, the growth at 0.005 µM [25] was 75% and the growth at 0.05 µM [26] was 108%. For the same compound, the GI50 ([27]; read-out: GI50) was 0.919 µM, the CC50 [27, 38] was over 50 µM and the TGI ([27]; read-out: TGI) was 15.2 µM. The GI50 ([27]; read-out: pGI50 (converted)) was 0.912 µM, the CC50 [27, 39] was over 50.1 µM and the TGI ([27]; read-out: pTGI (converted)) was 15.1 µM. For the same compound, the GI50 ([28]; read-out: GI50) was over 50 µM, the CC50 [28, 38] was over 50 µM and the TGI ([28]; read-out: TGI) was over 50 µM. For the same compound, the GI50 ([28]; read-out: pGI50 (converted)) was over 50.1 µM, the CC50 [28, 39] was over 50.1 µM and the TGI ([28]; read-out: pTGI (converted)) was over 50.1 µM. For the same compound, the GI50 ([29]; read-out: GI50) was 10.5 µM, the CC50 [29, 38] was over 50 µM and the TGI ([29]; read-out: TGI) was over 50 µM. It also gave a GI50 ([29]; read-out: pGI50 (converted)) of 10.5 µM, a CC50 [29, 39] of over 50.1 µM and a TGI ([29]; read-out: pTGI (converted)) of over 50.1 µM. It also gave a growth at 5 µM [30] of 44%, a growth at 5 µM [31] of 23% and a growth at 50 µM [32] of 41%. For the same compound, the growth at 0.05 µM [33] was 86%, the growth at 0.5 µM [34] was 23% and the GI50 ([35]; read-out: GI50) was 3.6 µM. For the same compound, the CC50 [35, 38] was over 50 µM, the TGI ([35]; read-out: TGI) was 22.8 µM and the GI50 ([35]; read-out: pGI50 (converted)) was 3.63 µM. For the same compound, the CC50 [35, 39] was over 50.1 µM, the TGI ([35]; read-out: pTGI (converted)) was 22.9 µM and the growth at 5 µM [36] was 58%. The growth at 50 µM [37] was 10%.
